Assay outcomes from PubChem.
Rows were chosen to be rich in hits. Some 1.9% of all compounds tested hit in one or more screens of this group.
HCV NS3 hel inh: blocks Hepatitis C virus NS3 helicase unwinding; NS3 helicase DNA unwinding, Cy5 molecular beacon fluorescence; inhibition, % at 10.9 µM; 290,000 tested, 0.56% active; AID 1800;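 active = inhibition above the mean of all tested compounds plus 3 SD, set per campaign, cut at about 35% in these data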
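test system = hepatitis C virus NS3 helicase domain fragment enzyme | reagent = annealed dual-labelled DNA beacon duplex, ATP-started | times = 1 h at 25 °C | detection = Cy5 fluorescence, 0 and 60 min reads | read-out basis = percent inhibition from t60/t0 fluorescence ratio | control set = DMSO and thioflavine S | replication = one well per compound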
EBNA-1 inhibitor: blocks EBNA-1 binding to DNA; EBNA-1 DNA binding, fluorescence polarization; inhibition, % at 14.8 µM; 300,000 tested, 0.34% active; in the data active = inhibition above about 28%
HCV core dimer: HCV core protein dimerization inhibition. inhibition, % at 5 µM. TR-FRET GST/Flag-core106 dimerization, 1536-well. 300,000 tested, 0.33% active;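 active = inhibition above the mean of all tested compounds plus 3 SD, set per screening campaign, cut at about 45% in these data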
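Test system: GST/Flag-tagged HCV core106 proteins; Medium: KF-containing HEPES buffer, pH 7.45, DTT, CHAPS, BSA; Times: compound-protein-antibody incubation 4 h at 22.5 °C; Detection: TR-FRET 671 and 617 nm emission; Benchmarks: wells lacking GST-core106 and wells with excess unlabelled core106.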
PP1 counter: counter-screen for PP5 inhibitors: inhibitors of human PP1-alpha. P62136. purified PP1alpha, OMFP fluorescence. inhibition, % at 6.7 µM. 320,000 tested, 0.9% active. AID 2235;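 active = inhibition above the mean inhibition of all tested compounds plus 3 SD, computed separately for each screening campaign, cut at about 15% in these data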
Target sequence (P62136 whole entry, looked up): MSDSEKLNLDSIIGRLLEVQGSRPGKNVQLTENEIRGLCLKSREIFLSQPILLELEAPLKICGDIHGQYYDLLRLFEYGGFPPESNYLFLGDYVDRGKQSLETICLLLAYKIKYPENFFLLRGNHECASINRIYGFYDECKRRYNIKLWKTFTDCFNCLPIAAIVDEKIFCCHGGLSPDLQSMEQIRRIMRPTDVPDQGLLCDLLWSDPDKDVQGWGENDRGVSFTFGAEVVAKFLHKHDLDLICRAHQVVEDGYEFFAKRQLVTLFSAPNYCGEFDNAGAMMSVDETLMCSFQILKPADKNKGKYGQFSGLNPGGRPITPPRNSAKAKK
ZTA counter: counter-screen for EBNA-1 inhibitors: inhibitors of Epstein-Barr virus ZTA. P03206. ZTA-DNA binding, fluorescence polarization. inhibition, % at 11 µM. 320,000 tested, 0.15% active. AID 2234; in the data active = inhibition above about 33%
Target sequence (P03206 whole entry, looked up): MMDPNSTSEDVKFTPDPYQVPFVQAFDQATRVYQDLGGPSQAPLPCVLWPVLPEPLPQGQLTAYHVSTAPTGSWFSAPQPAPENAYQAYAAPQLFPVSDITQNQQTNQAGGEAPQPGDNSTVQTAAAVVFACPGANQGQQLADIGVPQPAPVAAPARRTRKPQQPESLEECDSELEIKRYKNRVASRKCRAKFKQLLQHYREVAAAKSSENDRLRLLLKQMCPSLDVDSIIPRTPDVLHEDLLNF
Numbers stand for hits; 0 = inactive; - = not tested or not shown; + = active, no number; ! = not confirmed by another sample.

SMILES	HCV NS3 hel inh	EBNA-1 inhibitor	HCV core dimer	PP1 counter	ZTA counter
CN=C1NN=C(c2cc(C)n(-c3ccc(Cl)cc3)c2C)CS1	0	0	65	0	0
COc1cccc(NC(=S)Nc2cc(C)cc(C)n2)c1	0	0	86.1	0	0
CCOC(=O)c1c(-c2ccccc2)csc1NC(=O)C1CCCO1 (stereo not given)	0	0	0	0	0
CC(C)CCNS(=O)(=O)c1cc2c3c(c1)CCN3C(=O)CC2	0	0	0	0	0
Cc1ccc(C(=O)NC2CCCc3ccccc32)cc1[N+](=O)[O-] (stereo not given)	0	0	0	0	0
CCCOc1ccc(C(C)=O)cc1CSCCC#N	0	0	0	0	0
COc1ccc2c(c1)c(=O)oc1cc(OCC(=O)N3CCCC(C)C3)ccc12 (stereo not given)	0	0	0	16	0
Cc1cc(C)n2c(SC/C(O)=C(\C#N)c3nc4ccccc4[nH]3)nnc2n1	0	0	75.0	0	0
O=C(Nc1cccc2cccc(NC(=O)c3ccco3)c12)c1ccco1	0	0	48	0	0
Cc1cc(O)c(-c2cc(C(=O)NCc3ccc4c(c3)OCO4)[nH]n2)cc1C	0	0	0	16	0
CCOC(=O)/C(=C/c1c[nH]c2ccccc12)NC(C)=O	0	0	0	0	0
CC(C)CNC(=O)NC(=O)COC(=O)c1cc(F)cc(F)c1	0	87.5	0	0	0
CC(C)=NOCc1ccc(-c2cn([C@@H]3COC[C@H]3O)nn2)cc1	0	-	-	-	-
C/C(N)=C(/C#N)C(=O)CSc1nnc(COc2cc(C)ccc2C)o1	0	38	0	0	53
N#C[C@@H]1[C@@H]2C(=O)N(c3ccc4c(c3)OCCO4)C(=O)[C@@H]2C2c3ccccc3C=CN21 (stereo not given in full)	0	0	52	0	0
CCOC(=O)CC(NC(=O)Cc1ccccc1)c1ccccc1Cl (stereo not given)	0	0	0	0	0
COc1ccccc1N1CCN(C(=O)C(C)CS(=O)(=O)c2ccc3c(c2)NC(=O)CS3)CC1 (stereo not given)	0	0	0	0	0
Cc1ccc2nc(N(CCCN(C)C)C(=O)c3cc(-c4cccs4)nc4ccccc34)sc2c1	0	0	0	16.8	0
COc1cc(OC)c2c(-c3ccccc3)cc(=O)oc2c1C(CCN1CCN(c2ccccc2)CC1)c1ccc(N(C)C)cc1 (stereo not given)	-	0	0	16	0
O=C(O)c1cccc(NC(=O)c2cn(-c3ccccc3)nc2-c2cc3ccccc3o2)c1	0	0	0	16	0
Cc1cc(NC(=S)N(Cc2ccc(Cl)cc2)Cc2ccc(C(=O)O)cc2)ccc1Cl	0	0	0	16	0
CCOC(=O)N1CCN(C/C(Cl)=C/c2ccccc2)CC1	0	0	0	0	0
Cc1cc([N+](=O)[O-])cc(C)c1OCC(=O)N/N=C/c1ccc(OC(=O)c2ccccc2Br)cc1	0	0	0	15.7	0
Oc1ccc(Nc2nc(N3CCCC3)c3ccccc3n2)cc1	0	0	0	0	0
COc1ccc(C2C(C#N)=C(N)SC(N)=C2C#N)cc1OC	0	0	61	0	0
SMILES	HCV NS3 hel inh	EBNA-1 inhibitor	HCV core dimer	PP1 counter	ZTA counter
CCCCC(CC)C(=O)Nc1cc(C(=O)NCc2ccc(C)cc2)ccc1N1CCC2(CC1)CC(c1cccc(Br)c1)=NO2 (stereo not given)	-	0	0	0	0
Cc1cccc(N(C(=O)Cn2nnc3ccccc32)C(C(=O)NCc2ccco2)c2ccncc2)c1 (stereo not given)	0	0	0	0	0
O=C(CCNS(=O)(=O)c1ccc(Br)cc1)NCCCSc1ccccc1	-	-	-	0	0
O=c1c2ccccc2nc(N/N=C/c2c(O)ccc3ccccc23)n1O	0	0	0	18	0
O=C(OCN1C(=O)c2ccccc2C1=O)c1ccccc1	0	0	0	0	0
CC(=O)c1cccc(-n2nnnc2SCC(=O)Nc2cc(C)on2)c1	0	0	0	0	0
O=C(CN(Cc1ccccc1)C(=O)CCC(=O)Nc1ccccn1)NCc1ccc(F)cc1	0	0	0	0	0
O=c1cc(O)nc(SCc2ccccc2)n1-c1ccccc1	0	0	0	17!	0
CCN(CC)S(=O)(=O)c1cc(NC(=O)CSc2nnc(N)s2)ccc1C	-	-	-	0	0
CCN(CC)c1ccc(N=Cc2ccc(N(CC)CC)cc2O)cc1	0	129.1	0	0	191.9
O=C(Nc1cc(Sc2ccccn2)cc([N+](=O)[O-])c1)c1ccc([N+](=O)[O-])cc1	0	0	0	15.5	0
CC(=O)c1ccc(NC(=O)CN2C(=O)/C(=C/C=C/c3ccccc3)SC2=S)cc1	0	0	65	0	0
CCn1c(SCC(=O)O)nnc1-c1ccccc1OC	0	0	0	0	0
O=C1/C(=C/c2cccnc2)CCC/C1=C\c1cccnc1	0	0	0	0	38
COc1ccc(-c2oc3c(OC)c(OC)c(OC)c(O)c3c(=O)c2OC)cc1OC	0	0	0	0	0
O=C(Nc1ccccc1N1CCOCC1)c1cc(-c2ccco2)nc2ccccc12	0	0	56	0	0
N#C/C(=C(/O)COC(=O)c1ccc2c(c1)OCCO2)c1nc2ccccc2[nH]1	0	0	58.4	0	0
O=c1cc(CSc2nnnn2-c2ccccc2)nc(Nc2ccc(F)cc2)[nH]1	0	0	0	15	0
CCOc1ccc(NC(=S)NNC(=S)Nc2cccc(C(F)(F)F)c2)cc1	0	0	0	0	0
Cc1ccc(C)c(N2CCN(C(=O)CSc3ccsc3[N+](=O)[O-])CC2)c1	0	0	56	0	0
O=C(Nc1ccc2nc(-c3ccco3)c(-c3ccco3)nc2c1)N1CCCCCC1	48.9	0	75.2	36.6	40.9
Cc1cccc(NC(=O)CSc2ncnc3c2oc2ccccc23)c1	0	0	0	0	0
O=C(OCC(=O)c1ccc(Cl)s1)c1cnccn1	0	0	54	0	0
Cc1cc(NC(=O)c2ccc(Cl)cc2Cl)no1	0	0	0	0	0
CC(C)c1cc(=O)n2[nH]c(SCc3ccccc3)nc2n1	0	0	0	0	0
SMILES	HCV NS3 hel inh	EBNA-1 inhibitor	HCV core dimer	PP1 counter	ZTA counter
CCN(CC(=O)Nc1ccc(NC(C)=O)cc1)C(=O)C1(c2ccccc2)CC1	-	-	-	0	0
COc1ccc2nc(/C(C#N)=C\c3ccc(Oc4ccc([N+](=O)[O-])cn4)cc3)[nH]c2c1	0	0	58	0	0
CC1CCC2(CC1)NC(=O)N(CC(=O)Nc1sc3c(c1C(N)=O)CCC3)C2=O (stereo not given)	0	0	52	0	0
O=C(O)COc1ccc(/C=N/NC(=O)/C(=C/C=C/c2ccccc2)NC(=O)c2ccccc2)cc1	0	0	0	0	0
CCOc1ccc(NC(=O)c2c[nH]n3c(=O)cc(C4CCN(C(=O)OC(C)(C)C)CC4)nc23)cc1	0	0	0	16	0
CC(=O)c1cc(C#N)c(SCCC(C)C)nc1C	0	0	0	0	0
Cc1sc(NC(=O)c2sc3nc4c(C)cccc4cc3c2N)c(C#N)c1C	0	0	47.1	16.8	0
